This is a sample that favours compounds with a hit; in the whole collection about 0.3% have one here.
BasE inh: BasE siderophore enzyme inhibitors, primary screen, biochemical, Acinetobacter baumannii ATCC 17978, fluorescence polarization | purified BasE, fluorescence polarization binding displacement | inhibition, % (no concentration beside the values) | 84,000 tested, 0.1% active; in the data active = inhibition above about 25%, passing the limit was not always enough
LANA-nucl inh: inhibitors of KSHV LANA-nucleosome binding, primary screen, biochemical, fluorescence polarization, FITC-LANA1-23, chicken nucleosomes. FITC-LANA1-23 / chicken nucleosome fluorescence polarization; stronger effect = lower value. z-score (test concentration not listed). 51,000 tested, 0.3% active. AID 720717, 2013;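 active = both repeat wells score below -2 in polarization z-score versus plate sample wells, excluding overly bright wells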
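System – purified chicken nucleosomes with FITC-labelled LANA N-terminal peptide (1-23) · Amount – 240 nM purified chicken nucleosomes (480 nM peptide binding sites), final · Also added – 50 nM FITC-LANA1-23 probe · Medium – TEN-BT buffer, pH 7.5 · Incubation – compound with peptide–nucleosome mix 10–45 min at room temperature · Detection – fluorescence polarization, ex 480 nm, em 535 nm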
Hits are given with their value; 0 = inactive; - = not tested or not shown.

SMILES	BasE inh	LANA-nucl inh
CC(=O)Oc1cccc(/C=c2/sc3nc4ccccc4n3c2=O)c1	0	0
CC12CCC(C/C1=N\N=C1/NC(=O)C(CC(=O)NC(N)=O)S1)C2(C)C (centres undefined)	0	0
Cc1cc(O)cc(=O)n1C	0	0
CCn1c(=O)cc(OCC(=O)O)c2ccccc21	0	0
Cc1cc(O)c(Cc2c(O)cc(C)n(C)c2=O)c(=O)n1C	0	-2.35
CCOC(=O)c1cc(-c2ccc(N(CC)CC)cc2)no1	0	-4.77
CCCn1c(SCC(=O)Nc2ccccc2C(F)(F)F)nnc1-c1ccoc1C	0	0
CCCOc1ccc(C2C3CN(CC)CC=C3C(C#N)=C(N)C2(C#N)C#N)cc1OC (centres undefined)	0	0
COCCNC(=O)c1cc(Br)cs1	0	0
O=C(O)c1cccn2nnnc12	0	-2.27
C=CCn1c(=O)[nH]c2c1c(=O)n(C)c(=O)n2C	0	0
CCOC(=O)c1ccncc1	0	-
COCCNC(=O)c1cc(Br)c(C)c(C)c1C	0	-2.43
C=CCC(Nc1ccccc1C)c1ccc(Cl)cc1 (centres undefined)	0	-
CSc1scc2c1C(=O)CC(C)(C)C2	0	-
N#C/C(=C\c1ccc(-c2cc(C(F)(F)F)ccc2Cl)o1)C(=O)O	0	-
CCCC(C)C(=O)Nc1ccc(-c2nc3ccccc3o2)cc1 (centres undefined)	0	-2.25
CSc1nc2ccc(NC(=O)CNC(=O)c3cccs3)cc2s1	0	-
Cc1ccc(N2C(=O)c3cccc4c(N5CCN(C)CC5)ccc(c34)C2=O)c2cccnc12	26.6	-2.79
CCOC(=O)N1CCN(C(=O)CC2c3ccccc3Oc3ccccc32)CC1	0	0
NC(c1ccccc1)c1ccccc1	0	-
COC(=O)CC1SC(=O)NC1=S (centres undefined)	0	-5.15
CCN(CC)S(=O)(=O)c1ccc(NC(=O)C2=NN(c3ccccc3)C(=O)CC2)cc1	0	-
N#C/C(=C/c1ccc(-c2cc(C(=O)O)ccc2Cl)o1)C(=O)NCCc1c[nH]c2ccccc12	30.8	0
COC(=O)c1cc(-c2ccc(C)cc2)no1	0	0
SMILES	BasE inh	LANA-nucl inh
COc1cc(/C=N/NC(=O)c2ccccc2-n2cccc2)ccc1O	0	-
Cn1c(=O)c2c(SCC(=O)Nc3ccccc3C(F)(F)F)ccnc2n(C)c1=O	0	-2.13
CCC(C)c1ccc(O)c(NC(=O)c2cccnc2)c1 (centres undefined)	0	-
O=C(c1cc2ccccc2oc1=O)N1CCCCCC1	0	0
O=C1C(c2ccnc3ccccc23)=C(O)c2ccccc21	0	-4.18
NC(=O)Cn1cnc2ccccc21	0	0
COc1ccc(S(=O)Cc2ccc(C(=O)NCCc3ccc(SC)cc3)o2)cc1 (centres undefined)	0	0
O=C1CN(C(=O)CC2c3ccccc3-c3ccccc32)CC(=O)N1	43.0	0
O=C(Cn1cnc2ccccc21)OCc1ccc(Br)cc1	26.7	-
C=CCn1c(=O)[nH]c2nc3cc(NC(=O)CC)ccc3nc2c1=O	0	0
c1ccc2c(c1)nnn2CNCn1nnc2ccccc21	0	0
O=C(Nc1ccc2c(c1)OCCO2)Nc1nnc(N2CCCC2)s1	0	0
C(=C\c1ccccc1)/CN1CCN(c2ncnc3sccc23)CC1	0	-
Cc1cc2c(c(=O)[nH]1)C(c1ccncc1)C(C#N)=C(N)O2 (centres undefined)	0	0
CC(C)C(=O)Nc1cccc(-c2nc3ccccc3o2)c1	0	0
CCNc1cc(NCC)c2noc3c2c1C(=O)c1ccccc1-3	0	0
O=C1NC2=C(C(=O)CCC2)C(c2ccc(Cl)cc2)N1 (centres undefined)	0	-
CSc1scc2c1C(=O)/C(=C/N(C)C)CC2	36.0	0
COc1ccc(C(=O)OCC(=O)c2ccc(C)cc2)cc1OC	0	0
CC(Cc1ccccc1)C(N)=O (centres undefined)	0	0
Cc1ccc(C)n1-c1cc(Cl)ccc1N1CCCCC1	0	-
COc1cccc(OC)c1OC(=O)C(C)Oc1ccc(C)cc1 (centres undefined)	0	-
CCN1CCCC1CNC(=O)Nc1ccc(Cl)c(Cl)c1 (centres undefined)	0	-
O=C1C(c2ccc(I)cc2)=C(O)c2ccccc21	0	-
CCN(CC)S(=O)(=O)c1cc(C)ccc1NC(=S)NCCN1CCOCC1	0	-
SMILES	BasE inh	LANA-nucl inh
O=C1CC2CCCC(CN1)N2CC(=O)NCc1ccco1 (centres undefined)	0	0
N#C/C(=C\c1ccc(-c2ccccc2)o1)c1ccccc1	0	0
O=C(O)C1=C(Nc2ccccc2)OCC1=O	0	-
C/C(=C\C(=O)c1cccnc1)Nc1ccccc1O	29.6	0
COC(=O)C1=C(N)Oc2cc(C)[nH]c(=O)c2C1c1ccccc1OC (centres undefined)	43.1	0
COc1ccc(C2CC(=O)N3C(=C2C#N)SCC3(O)c2ccccc2)cc1 (centres undefined)	0	0
CCOC(=O)C1=C(Nc2ccc(OC)cc2)OCC1=O	0	-2.13
CCCN1CC=C2C(C#N)=C(N)C(C#N)(C#N)C(c3ccc(F)cc3F)C2C1 (centres undefined)	0	-4.5
Cc1ccc(C)n1-c1cc(Cl)ccc1C(=O)O	84.9	0
Cc1cc2c(n1-c1ccc(C(=O)O)cc1)CCCC2	30.5	0
Cc1cccc(N2C(=O)c3cccc4c(N5CCNCC5)ccc(c34)C2=O)c1	0	0
CC(=O)N=c1scc(C)n1C(C)(C)C	0	-
O=C(O)Cc1nonc1NCn1nnc2ccccc21	39.9	0
O=C1CSc2sc(=S)sc2S1	28.2	-
C=CCn1c(=O)[nH]c2nc3cc(N=CN(C)C)ccc3nc2c1=O	0	-5.8
S=c1[nH]nc(CCCOc2ccc(Cl)cc2Cl)o1	0	0
Cn1c(CN2CCOCC2)nc2cc(N)ccc21	0	0
CCn1c(=O)cc(OCC(=O)Nc2cccnc2)c2ccccc21	25.4	0
N#C/C(=C\c1ccc(N2CCCC2)o1)c1ccccc1	0	-5.41
O=C(O)c1ccccc1C(=O)n1c(COc2ccc(Cl)cc2Cl)nc2ccccc21	0	-
O=C(CC1SC(=O)NC1=O)Nc1ccccc1NC(=O)CC1SC(=O)NC1=O (centres undefined)	0	0
COc1ccc(C2C(C(N)=O)C(=O)NC(O)(c3ccccc3)C2C#N)cc1 (centres undefined)	0	-2.34
Cc1nnc(Nc2ccc(C(=O)N3CCCCC3)cc2)c2ccccc12	0	0
CC1CCN(C(=O)c2cccc(Cl)c2)CC1	0	0
CCC1(C)NC(=O)N(/N=C/c2cc(C)n(-c3cccc(S(=O)(=O)N4CCOCC4)c3)c2C)C1=O (centres undefined)	0	-
SMILES	BasE inh	LANA-nucl inh
CC(=O)OCCNc1cc(Cl)c2noc3c2c1C(=O)c1ccccc1-3	0	-3.71
Cc1nn(-c2ccccc2)c(C)c1CN(C)CC(=O)Nc1ccccc1C#N	0	-
Cc1cc2c(n1-c1ccc(C(=O)NCCc3cccs3)cc1)CCCC2	0	0
O=C(O)c1ccccc1O	0	0
Cc1ccc(C2=NN(CC(=O)N3CCCCC3)C(=O)CC2)cc1	0	0
Clc1ccc(OCCCc2nc(-c3cccnc3)n[nH]2)c(Cl)c1	46.3	-
COC(=O)C1=C(C)N(Cc2cccnc2)C(=O)/C1=C\c1ccc(OC)cc1OC	0	0
O=C1N=C(c2ccccc2)S/C1=C\c1ccc2c(c1)OCO2	0	0
Cn1nccc1C(N)c1ccccc1 (centres undefined)	25.5	0
